Assay results: ChEMBL document CHEMBL1629577, “Activity of T-705 in a hamster model of yellow fever virus infection in comparison with that of a chemically related compound, T-1106” (Antimicrob Agents Chemother, 2009)
Calls of active or inactive are those of the source. The rule behind the calls is not given here.

Tests used:
Yellow fever virus [1] = assay: Antiviral activity 10^2 CCID50 Yellow fever virus Jimenez infected in syrian golden hamster assessed as serum AST level at 100 mg/kg/day, po administered twice daily for 8 days started 4 hrs prior to viral infection; format: functional, organism-based
Yellow fever virus [2] = assay: Antiviral activity against 10^2 CCID50 Yellow fever virus Jimenez infected in syrian golden hamster assessed as serum ALT level at 100 mg/kg/day, po administered twice daily for 8 days started 4 hrs prior to viral infection; format: functional
Yellow fever virus [3] = assay: Antiviral activity against 10^2 CCID50 Yellow fever virus Jimenez infected in syrian golden hamster assessed as serum ALT level at 400 mg/kg/day, po administered daily for days started 1 day post viral challenge; format: functional
Yellow fever virus [4] = assay: Antiviral activity against Yellow fever virus 17D infected in African green monkey Vero cells assessed as inhibition of virus induced cytopathic effect by luciferase reporter gene assay; format: functional, cell-based
Yellow fever virus [5] = assay: Antiviral activity against 10^2 CCID50 Yellow fever virus Jimenez infected in syrian golden hamster assessed as serum AST level at 200 mg/kg/day, po administered twice daily for 8 days started 4 hrs prior to viral infection; format: functional, organism-based
Yellow fever virus [6] = assay: Antiviral activity against 10^2 CCID50 Yellow fever virus Jimenez infected in syrian golden hamster assessed as serum survival of animal at 100 mg/kg/day, po administered twice daily for 8 days started 4 hrs prior to viral infection; format: functional, organism-based
Yellow fever virus [7] = assay: Antiviral activity against 10^2 CCID50 Yellow fever virus Jimenez infected in syrian golden hamster assessed as serum AST level at 400 mg/kg/day, po administered daily for days started 4 day post viral challenge; format: functional
Yellow fever virus [8] = assay: Antiviral activity against 10^2 CCID50 Yellow fever virus Jimenez infected in syrian golden hamster assessed as serum AST level at 32 mg/kg/day, po administered twice daily for 8 days started 4 hrs prior to viral infection; format: functional, organism-based
Yellow fever virus [9] = assay: Antiviral activity against 10^2 CCID50 Yellow fever virus Jimenez infected in syrian golden hamster assessed as mean day of death […] at 400 mg/kg/day, po administered twice daily for 8 days started 1 day post infection; format: functional
Yellow fever virus [10] = assay: Antiviral activity against 10^2 CCID50 Yellow fever virus Jimenez infected in syrian golden hamster assessed as serum AST level in non surviving animals at 400 mg/kg/day, po administered 4 days post viral infection; format: functional
Yellow fever virus [11] = assay: Antiviral activity against 10^2 CCID50 Yellow fever virus Jimenez infected in syrian golden hamster assessed as serum ALT level in non surviving animals at 400 mg/kg/day, po administered 4 days post viral infection; format: functional
Yellow fever virus [12] = assay: Antiviral activity against 10^2 CCID50 Yellow fever virus Jimenez infected in syrian golden hamster assessed as serum AST level at 400 mg/kg/day, po administered daily for days started 3 day post viral challenge; format: functional
Yellow fever virus [13] = assay: Antiviral activity against 10^2 CCID50 Yellow fever virus Jimenez infected in syrian golden hamster assessed as serum ALT level at 200 mg/kg/day, po administered twice daily for 8 days started 4 hrs prior to viral infection; format: functional
Yellow fever virus [14] = assay: Antiviral activity against 10^2 CCID50 Yellow fever virus Jimenez infected in syrian golden hamster assessed as survival of animal at 400 mg/kg/day, po administered twice daily for 8 days started 1 day post viral infection; format: functional, organism-based
Yellow fever virus [15] = assay: Antiviral activity against 10^2 CCID50 Yellow fever virus Jimenez infected in syrian golden hamster assessed as serum AST level at 400 mg/kg/day, po administered twice daily for 8 days started 4 hrs prior to viral infection; format: functional, organism-based
Yellow fever virus [16] = assay: Antiviral activity against 10^2 CCID50 Yellow fever virus Jimenez infected in syrian golden hamster assessed as serum ALT level in surviving animals at 400 mg/kg/day, po administered 4 days post viral infection; format: functional
Yellow fever virus [17] = assay: Antiviral activity against Yellow fever virus 17D infected in African green monkey Vero cells assessed as inhibition of virus induced cytopathic effect […] by NR dye uptake assay; format: functional, cell-based
Yellow fever virus [18] = assay: Antiviral activity against 10^2 CCID50 Yellow fever virus Jimenez infected in syrian golden hamster assessed as serum ALT level in non surviving animals at 400 mg/kg/day, po administered 5 days post viral infection; format: functional
Yellow fever virus [19] = assay: Antiviral activity against 10^2 CCID50 Yellow fever virus Jimenez infected in syrian golden hamster assessed as serum AST level in surviving animals at 400 mg/kg/day, po administered 5 days post viral infection; format: functional
Yellow fever virus [20] = assay: Antiviral activity against 10^2 CCID50 Yellow fever virus Jimenez infected in syrian golden hamster assessed as mean day of death […] at 400 mg/kg/day, po administered twice daily for 8 days started 5 day post infection; format: functional
Yellow fever virus [21] = assay: Antiviral activity against 10^2 CCID50 Yellow fever virus Jimenez infected in syrian golden hamster assessed as serum AST level in non surviving animals at 400 mg/kg/day, po administered 5 days post viral infection; format: functional
Yellow fever virus [22] = assay: Antiviral activity against Yellow fever virus 17D infected in African green monkey Vero cells assessed as reduction in virus yield; format: functional
Procedure, shortened: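 Virus yield reduction in Vero cells infected with YFV 17D after compound exposure, with progeny virus titred by CCID50. The EC90 was averaged over separate experiments.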

Yellow fever virus [23] = assay: Antiviral activity against Yellow fever virus 17D infected in African green monkey Vero cells assessed as inhibition of virus induced cytopathic effect by microscopic analysis; format: functional, cell-based
Yellow fever virus [24] = assay: Antiviral activity against 10^2 CCID50 Yellow fever virus Jimenez infected in syrian golden hamster assessed as serum ALT level in surviving animals at 400 mg/kg/day, po administered 5 days post viral infection; format: functional
Yellow fever virus [25] = assay: Antiviral activity against 10^2 CCID50 Yellow fever virus Jimenez infected in syrian golden hamster assessed as mean day of death […] at 400 mg/kg/day, po administered twice daily for 8 days started 2 day post infection; format: functional
Yellow fever virus [26] = assay: Antiviral activity against 10^2 CCID50 Yellow fever virus Jimenez infected in syrian golden hamster assessed as serum ALT level at 400 mg/kg/day, po administered daily for days started 4 day post viral challenge; format: functional
Yellow fever virus [27] = assay: Antiviral activity against 10^2 CCID50 Yellow fever virus Jimenez infected in syrian golden hamster assessed as serum ALT level at 400 mg/kg/day, po administered daily for days started 5 day post viral challenge; format: functional
Yellow fever virus [28] = assay: Antiviral activity against 10^2 CCID50 Yellow fever virus Jimenez infected in syrian golden hamster assessed as serum AST level at 50 mg/kg/day, po administered twice daily for 8 days started 4 hrs prior to viral infection; format: functional, organism-based
Yellow fever virus [29] = assay: Antiviral activity against 10^2 CCID50 Yellow fever virus Jimenez infected in syrian golden hamster assessed as reduction in viral titer in liver at 200 mg/kg/day administered twice daily for 8 days started 6 days post infection by quantitative RT-PCR analysis; format: functional, organism-based
Yellow fever virus [30] = assay: Antiviral activity against 10^2 CCID50 Yellow fever virus Jimenez infected in syrian golden hamster assessed as serum ALT level at 400 mg/kg/day, po administered daily for days started 3 day post viral challenge; format: functional
Yellow fever virus [31] = assay: Antiviral activity against 10^2 CCID50 Yellow fever virus Jimenez infected in syrian golden hamster assessed as serum ALT level at 400 mg/kg/day, po administered twice daily for 8 days started 4 hrs prior to viral infection; format: functional
Yellow fever virus [32] = assay: Antiviral activity against Yellow fever virus 17D infected in African green monkey Vero cells assessed as time required for inhibition of viral replication at 6400 uM up to 12 hrs post-viral infection; format: functional, cell-based

## NC(=O)c1nc(F)cnc1O [FAVIPIRAVIR]
Yellow fever virus [1]
  Activity: inactive
Yellow fever virus [2]
  Activity: 157 IU/L
Yellow fever virus [3]
  Activity: 80 IU/L
Yellow fever virus [4]
  EC50: 270 µM
Yellow fever virus [5]
  Activity: inactive
Yellow fever virus [6]
  Activity: inactive
Yellow fever virus [7]
  Activity: 131 IU/L
Yellow fever virus [8]
  Activity: inactive
Yellow fever virus [9]
  Time: >21 days
Yellow fever virus [10]
  Activity: 189 IU/L
Yellow fever virus [11]
  Activity: 231 IU/L
Yellow fever virus [12]
  Activity: 137 IU/L
Yellow fever virus [13]
  Activity: 128 IU/L
Yellow fever virus [14]
  Activity: Active
Yellow fever virus [15]
  Activity: inactive
Yellow fever virus [16]
  Activity: 77 IU/L
Yellow fever virus [17]
  EC50: 270 µM
Yellow fever virus [18]
  Activity: 332 IU/L
Yellow fever virus [19]
  Activity: 153 IU/L
Yellow fever virus [20]
  Time: 6.8 days
Yellow fever virus [21]
  Activity: 285 IU/L
Yellow fever virus [22]
  EC90: 330 µM
Yellow fever virus [23]
  EC50: 180 µM
Yellow fever virus [24]
  Activity: 64 IU/L
Yellow fever virus [25]
  Time: >21 days
Yellow fever virus [26]
  Activity: 115 IU/L
Yellow fever virus [27]
  Activity: 157 IU/L
Yellow fever virus [28]
  Activity: inactive
Yellow fever virus [29]
  Activity: Active
Yellow fever virus [30]
  Activity: 139 IU/L
Yellow fever virus [31]
  Activity: 63 IU/L
Yellow fever virus [32]
  Activity: Active
